SENP1 FRET inh = inhibitors of human SENP1 SUMO protease catalytic domain. hit rate 0.21% among 360,000. inhibition, % at 10 µM. AID 624204. Q9P0U3. recombinant SENP1 catalytic domain, CyPet-SUMO1-YPet FRET cleavage;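 active means inhibition at least 30% at 10 µM, raw YFP signal under a set limit, fluorescence ratio 0.5 to 1.5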;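 further: 0% = enzyme with DMSO and 100% = no enzyme wells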
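Test system: human SENP1 catalytic domain; medium: Tris pH 8 buffer plus EDTA, NaCl, BME, BSA, NP40, catalase; incubation: 50 min reaction at room temperature; technique: FRET, CFP and YFP emission; controls: no-enzyme low control and enzyme-plus-DMSO high control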
TPT1 inhibitor = inhibitors of Candida albicans tRNA 2'-phosphotransferase TPT1 | hit rate 0.81% among 300,000 | inhibition, % at 5 µM | recombinant caTPT1, FP RNA substrate dephosphorylation;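 active means inhibition above the mean of all tested compounds plus 3 SD, set per screening campaign, cut at about 24% in these data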;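 further: plate controls were DMSO alone for no effect and ferristatin control at 100 nM for full effect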
CSN deneddyl inh = CSN deneddylation inhibition; Q92905; Purified CSN, SCF-Nedd8-OG deneddylation, fluorescence polarization; inhibition, % at 12.5 µM; hit rate 0.38% among 360,000;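 active means pattern-corrected inhibition above about 35%, with an unprinted fluorescence ratio check between 0.5 and 1.5, limit read from the data, passing the limit was not always enough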;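 further: 0% = enzyme with substrate and 100% = substrate without enzyme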
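test system = HEK293T-derived human Csn5 enzyme | amount = 0.24 nM Csn5 enzyme, final concentration | medium = Tris/NaCl/DTT buffer, pH 7.5 | schedule = 90 min reaction at room temperature | signal = FP | evaluation = inhibition of Csn5 cleavage, % | compound dosing = single dose of 12.5 µM compound with 0.25% DMSO | probe or stimulus = 10 nM SCFSkp2-Nedd8OG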
Rpn11 block = inhibitors of human proteasome Rpn11 | O00487 | inhibition, % at 20 µM | human 26S proteasome, Ub4-pepOG fluorescence polarization; 20S core pre-blocked with epoxomicin | hit rate 0.59% among 360,000;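 active means inhibition at 20 µM, scaled to each plate's controls, above about 33%, limit read from the data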
HNF4A DNA FP = change in binding of human HNF4 alpha to DNA; AID 1224865; HNF4a-FITC DNA binding, fluorescence polarization, 1 h; activity change, % at 10 µM; P41235; hit rate 0.3% among 360,000; in the data active means activity change above about 30%, passing the limit was not always enough
ATG4B inh = inhibitors of human ATG4B cysteine protease | Q9Y4P1 | ATG4B cleavage of LC3-PLA2, NBD-HPC fluorescence, 1 h | inhibition, % at 8.33 µM | hit rate 0.51% among 340,000 | AID 504462
caTPT1 confirm = TPT1 (C. albicans) inhibition, confirmation; shares compounds with TPT1 inhibitor; recombinant caTPT1, fluorescence polarization, RNase T1 coupled; inhibition, % at 5 µM; hit rate 74% among 2,400;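 active means inhibition above the primary screen limit, the mean inhibition of all tested compounds plus 3 SD, cut at about 25% in these data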
RNase T1 counter = RNase T1 inhibition in TPT1 counter-screen; shares compounds with TPT1 inhibitor; RNase T1 cleavage, fluorescence polarization, 1536-well; inhibition, % at 5 µM; hit rate 83% among 2,400; AID 2153;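 active means inhibition above the solvent-only control well mean plus 3 SD, limit set per screening run, cut at about 23% in these data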;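 further: plate controls were DMSO wells with enzyme for no effect and wells without RNase T1 for full effect; inhibitors block cleavage so intact labeled substrate keeps polarization high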
Rpn11 inh conf = confirmation of human proteasome Rpn11 inhibitors; hit rate 29% among 1,900; shares compounds with Rpn11 block; purified human 26S proteasome, Ub4-pepOG fluorescence polarization; proteasome pretreated with epoxomicin; AID 602318; inhibition, % at 20 µM
MMP-2 inh = blocks human MMP-2, flagging nonselective RPN11 hits | recombinant MMP-2, FRET peptide cleavage fluorescence | shares compounds with Rpn11 block | AID 602330 | hit rate 4% among 1,900 | inhibition, % at 20 µM;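 further: human MMP-2 activated beforehand with APMA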
Thrombin inh = blocks bovine thrombin, flagging nonselective RPN11 hits; shares compounds with Rpn11 block; bovine thrombin cleavage of Ub4-pepOG, fluorescence polarization; inhibition, % at 20 µM; hit rate 13% among 1,900; AID 602333;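 active means mean inhibition at least 40% at 20 µM, or signal 3 deviations below plate average, so some actives read negative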;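 further: plate controls were thrombin with DMSO for no effect and buffer wells lacking thrombin for full effect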
Target sequence (P00735 whole entry, looked up): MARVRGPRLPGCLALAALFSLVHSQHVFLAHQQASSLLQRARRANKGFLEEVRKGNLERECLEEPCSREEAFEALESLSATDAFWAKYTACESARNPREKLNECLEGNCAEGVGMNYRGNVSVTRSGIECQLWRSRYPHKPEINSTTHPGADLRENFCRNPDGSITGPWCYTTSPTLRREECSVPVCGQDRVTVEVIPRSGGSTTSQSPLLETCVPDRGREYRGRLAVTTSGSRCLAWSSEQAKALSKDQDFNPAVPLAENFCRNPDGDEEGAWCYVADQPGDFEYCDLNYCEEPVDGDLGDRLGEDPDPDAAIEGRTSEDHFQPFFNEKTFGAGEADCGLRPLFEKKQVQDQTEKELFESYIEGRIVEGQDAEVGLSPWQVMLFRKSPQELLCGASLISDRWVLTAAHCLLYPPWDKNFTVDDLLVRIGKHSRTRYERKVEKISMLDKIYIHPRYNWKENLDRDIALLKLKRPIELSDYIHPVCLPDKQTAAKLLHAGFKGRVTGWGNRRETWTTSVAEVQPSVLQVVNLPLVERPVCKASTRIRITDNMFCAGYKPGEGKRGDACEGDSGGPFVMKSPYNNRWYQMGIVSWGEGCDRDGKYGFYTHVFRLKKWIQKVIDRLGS
Starred values were filed as active, the others as inactive. Hits are enriched below; roughly 2% of the tested compounds scored in any of these assays. Unless noted, no stated cut-off is given here; in the data, active means inhibition above about 40%; inactive means the rest.

O=C1N(c2ccccc2C(F)(F)F)O[C@]1(c1ccccc1)C1CCCC1 was read as SENP1 FRET inh 1.3, CSN deneddyl inh 0.0, Rpn11 block 10.2, HNF4A DNA FP 0.2 and ATG4B inh 12.2.
For COc1ccccc1OCCNC(=O)CN1C(=O)NC2(CCCCC2)C1=O the results were SENP1 FRET inh 2.2, CSN deneddyl inh -2.6, Rpn11 block -2.2, HNF4A DNA FP -2.9 and ATG4B inh -1.1.
Screening CC(C)c1ccc2c(c1)C1Cc3ccccc3C1N2 (stereo not given) returned SENP1 FRET inh -15.1, TPT1 inhibitor 28.6*, CSN deneddyl inh 13.6, Rpn11 block 56.8*, HNF4A DNA FP -0.3, ATG4B inh 13.3, caTPT1 confirm 13.4, RNase T1 counter 21.5*, Rpn11 inh conf 1.7, MMP-2 inh 5.8 and Thrombin inh -3.2.
For N#Cc1c(N)n(CCNC(=O)c2ccccc2)c2nc3ccccc3nc12 the results were SENP1 FRET inh -27.3, TPT1 inhibitor 21.0, CSN deneddyl inh 2.1, Rpn11 block 19.5, HNF4A DNA FP 0.7 and ATG4B inh -1.5.
C/C(=N\Nc1nc(-c2cc(C)ccc2C)cs1)c1cc2c(ccc3ccccc32)oc1=O was read as SENP1 FRET inh -32.2, TPT1 inhibitor 28.1*, CSN deneddyl inh -13.1, Rpn11 block 46.5*, HNF4A DNA FP 12.3, ATG4B inh 16.9, caTPT1 confirm 33.2*, RNase T1 counter 44.6*, Rpn11 inh conf 14.4, MMP-2 inh -11.8 and Thrombin inh -8.5.
`COc1ccccc1/C=C/C=C1N=C(/C=C/c2ccc(Cl)cc2)OC/1=O` gave SENP1 FRET inh -2.8, TPT1 inhibitor 40.0*, CSN deneddyl inh 10.5, Rpn11 block 59.7*, HNF4A DNA FP 7.0, ATG4B inh 2.5, caTPT1 confirm 123.5*, RNase T1 counter 124.1*, Rpn11 inh conf 11.3, MMP-2 inh -51.6 and Thrombin inh 4.3.
For Cc1ccc(CO/N=C\Cc2snc(Sc3ncc(C(F)(F)F)cc3Cl)c2C#N)cc1 the results were SENP1 FRET inh -58.8, TPT1 inhibitor 35.2*, CSN deneddyl inh 19.9, Rpn11 block 44.7*, HNF4A DNA FP 19.9, ATG4B inh 4.8, caTPT1 confirm 27.0*, RNase T1 counter 34.1*, Rpn11 inh conf 60.1*, MMP-2 inh 9.7 and Thrombin inh 49.1*.
CCCCN(C=O)c1c(CC)nc2c(OCC3CCCCC3)cccn12 was read as SENP1 FRET inh -3.7, CSN deneddyl inh -0.4, Rpn11 block 1.3 and HNF4A DNA FP -4.1.
NC(=O)CC(NC(=O)Cc1cccc2ccccc12)c1ccc(NC2CCN(Cc3ccccc3)CC2)c([N+](=O)[O-])c1 (stereo not given) was read as SENP1 FRET inh 4.5, TPT1 inhibitor 25.7*, CSN deneddyl inh 19.4, Rpn11 block 41.8*, HNF4A DNA FP 7.7, ATG4B inh -10.0, caTPT1 confirm 28.9*, RNase T1 counter 40.5*, Rpn11 inh conf 23.7, MMP-2 inh -37.6 and Thrombin inh 10.9.
`O=C(O)c1ccccc1N/N=C/C1=C(N2CCOCC2)C(=C\c2ccccc2)/CC1` gave SENP1 FRET inh -34.6, TPT1 inhibitor 24.6*, CSN deneddyl inh 23.2, Rpn11 block 60.3*, HNF4A DNA FP 26.9, ATG4B inh 2.1, caTPT1 confirm 93.5*, RNase T1 counter 102.2*, Rpn11 inh conf 15.4, MMP-2 inh -33.7 and Thrombin inh -84.1.
`Cc1cc(NS(C)(=O)=O)c(=O)n(Cc2cccc(C(F)(F)F)c2)c1` gave SENP1 FRET inh -10.5, CSN deneddyl inh 2.0, Rpn11 block 5.7 and HNF4A DNA FP 7.6.
`O=C(O)C(Cc1ccccc1)N1C(=O)/C(=C/c2cccs2)SC1=S` (stereo not given) gave SENP1 FRET inh -2.8, CSN deneddyl inh 6.9, Rpn11 block 1.5, HNF4A DNA FP -1.8 and ATG4B inh 21.9.
N#Cc1c(-c2ccco2)cc(-c2ccc(F)cc2)nc1N was read as SENP1 FRET inh -18.8, TPT1 inhibitor 24.7*, CSN deneddyl inh 27.1, Rpn11 block 72.9*, HNF4A DNA FP 43.5*, ATG4B inh 25.9, caTPT1 confirm 29.8*, RNase T1 counter 38.5*, Rpn11 inh conf 49.8*, MMP-2 inh -1.8 and Thrombin inh 38.1.
For Cc1ccccc1CN1C(=O)c2ccccc2C1c1nnnn1C(C)C (stereo not given) the results were SENP1 FRET inh 1.6, CSN deneddyl inh 5.7 and HNF4A DNA FP -0.2.
O=[N+]([O-])c1ccc(/C=N/Nc2ccc3ccccc3c2)o1 was read as SENP1 FRET inh 37.9*, TPT1 inhibitor 32.3*, CSN deneddyl inh 22.6, Rpn11 block 41.2*, HNF4A DNA FP 9.7, ATG4B inh -10.9, caTPT1 confirm 39.1*, RNase T1 counter 46.7*, Rpn11 inh conf 25.3, MMP-2 inh 9.0 and Thrombin inh 13.5.
CCCCCc1ccc(OCCC[n+]2ccccc2)c(CCCCC)c1 was read as SENP1 FRET inh 2.4, TPT1 inhibitor 2.4, CSN deneddyl inh -4.2, Rpn11 block 13.3, HNF4A DNA FP 4.4 and ATG4B inh 7.9.
`COc1cc(CN2CCN(CC3CC3)CC2CCO)cc(OC)c1` (stereo not given) gave SENP1 FRET inh 0.0, TPT1 inhibitor -3.1, CSN deneddyl inh 1.7, Rpn11 block 0.3, HNF4A DNA FP -0.2 and ATG4B inh -11.1.
C/C(=N\Nc1ccc([N+](=O)[O-])cc1)c1cc2ccccc2o1 was read as SENP1 FRET inh -35.3, TPT1 inhibitor 111.0*, CSN deneddyl inh 25.1, Rpn11 block 108.2*, HNF4A DNA FP 55.9*, ATG4B inh -7.1, caTPT1 confirm 110.8*, RNase T1 counter 112.7*, Rpn11 inh conf 59.9*, MMP-2 inh -47.2 and Thrombin inh 34.8.
